The source made the active and inactive calls.
Legend:
[1] = system: Rattus norvegicus; assay: Antinociceptive activity in iv dosed Sprague-Dawley rat assessed as hot plate latency compound administered as cumulative dose at 5 mins intervals in presence of naltrexone by Hot-plate test; format: functional, organism-based
Procedure, shortened: (§1)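 Adult female and male Sprague-Dawley rats (10 weeks, n = 6, three per sex) with right external jugular vein catheter. Vehicle 5% Tween 80 + 5% propylene glycol in sterile water, 1.0 mL/kg i.v. After baseline, vehicle then ascending cumulative doses every 5 min, then naltrexone 0.1 mg/kg i.v. Plate at 52 °C, 60 s cutoff. Latency converted to %MPE; ED50 (95% CI) by linear regression.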

[2] = molecular target: T1, Mu-type opioid receptor (Homo sapiens, UniProt P35372); assay: biochemical; format: cell-based, HEK293
T1 sequence (P35372 whole entry): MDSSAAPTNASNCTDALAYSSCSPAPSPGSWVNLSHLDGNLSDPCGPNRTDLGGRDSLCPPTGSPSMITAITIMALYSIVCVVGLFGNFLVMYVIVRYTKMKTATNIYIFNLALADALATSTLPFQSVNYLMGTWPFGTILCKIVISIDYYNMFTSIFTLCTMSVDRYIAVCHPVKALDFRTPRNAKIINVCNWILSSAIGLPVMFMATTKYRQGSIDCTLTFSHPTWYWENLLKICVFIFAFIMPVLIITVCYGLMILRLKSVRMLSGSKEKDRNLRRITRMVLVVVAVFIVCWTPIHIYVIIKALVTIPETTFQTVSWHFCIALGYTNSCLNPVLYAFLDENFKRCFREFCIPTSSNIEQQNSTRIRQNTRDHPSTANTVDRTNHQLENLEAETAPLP

[3] = molecular target: Kappa-type opioid receptor (Homo sapiens) (UniProt P41145); assay: Displacement of [3H]U69593 from human recombinant kappa opioid receptor expressed in Chem-1 (RBL) cells at 100 nM incubated for 60 mins by radiometric scintillation analysis; format: cell-based
Chain of Kappa-type opioid receptor (Homo sapiens) (P41145 whole entry): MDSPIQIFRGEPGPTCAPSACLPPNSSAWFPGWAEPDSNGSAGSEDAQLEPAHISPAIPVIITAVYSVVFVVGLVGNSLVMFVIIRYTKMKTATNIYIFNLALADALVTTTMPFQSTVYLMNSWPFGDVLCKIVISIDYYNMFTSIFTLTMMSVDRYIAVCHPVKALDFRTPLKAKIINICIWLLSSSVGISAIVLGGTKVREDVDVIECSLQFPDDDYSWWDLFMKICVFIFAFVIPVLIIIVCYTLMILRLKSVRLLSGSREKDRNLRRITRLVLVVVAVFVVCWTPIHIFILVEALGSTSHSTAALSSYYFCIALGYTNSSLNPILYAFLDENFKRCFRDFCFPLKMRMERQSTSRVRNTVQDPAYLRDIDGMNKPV
Procedure, shortened: (§2)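 κ receptor: human recombinant RBL cell membranes with [3H]U69,593 0.5 nM. Nonspecific binding defined with 10 μM naloxone. Incubated 60 min at room temperature. Screened at 0.1 and 10 μM. Bound fraction separated by vacuum filtration on glass fiber filters with ice-cold buffer washes. Read-out is percent displacement.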

[4] = molecular target: Kappa-type opioid receptor (Homo sapiens) (UniProt P41145); assay: Displacement of [3H]U69593 from human recombinant kappa opioid receptor expressed in Chem-1 (RBL) cells at 10000 nM incubated for 60 mins by radiometric scintillation analysis; format: cell-based; procedure, shortened: as §2
[5] = molecular target: Delta-type opioid receptor (Homo sapiens) (UniProt P41143); assay: Displacement of [3H]DADLE from human recombinant delta opioid receptor expressed in Chem-1 (RBL) cells at 100 nM incubated for 60 mins by radiometric scintillation analysis; format: cell-based
Chain of Delta-type opioid receptor (Homo sapiens) (P41143 whole entry): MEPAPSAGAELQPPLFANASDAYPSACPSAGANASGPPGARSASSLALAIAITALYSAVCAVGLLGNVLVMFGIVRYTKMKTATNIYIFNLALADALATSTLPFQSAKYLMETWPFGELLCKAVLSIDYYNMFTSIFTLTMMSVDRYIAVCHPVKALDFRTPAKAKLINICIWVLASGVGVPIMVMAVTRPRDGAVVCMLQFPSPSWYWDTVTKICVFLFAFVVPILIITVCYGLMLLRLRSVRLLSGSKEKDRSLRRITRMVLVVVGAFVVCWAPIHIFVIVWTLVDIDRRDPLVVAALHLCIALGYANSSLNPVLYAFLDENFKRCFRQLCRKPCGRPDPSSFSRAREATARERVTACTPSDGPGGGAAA
Procedure, shortened: (§3)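 δ receptor: membranes of human recombinant Chem-1 (RBL) cells with [3H]DADLE 0.5 nM. Nonspecific binding defined with 10 μM naltrexone. Incubated 60 min at room temperature. Test concentrations 0.1 and 10 μM. Bound ligand collected by rapid vacuum filtration on glass fiber filters, followed by ice-cold buffer rinses. Read-out is percent displacement.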

[6] = molecular target: T1, Mu-type opioid receptor; assay: Displacement of [3H]DAMGO from human recombinant mu opioid receptor expressed in HEK293 cells at 10000 nM incubated for 120 mins by radiometric scintillation analysis; format: cell-based
Procedure, shortened: (§4)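 Nonspecific binding defined with 10 μM naloxone. Incubation 120 min at room temperature. Compounds at 0.1 and 10 μM. Rapid vacuum filtration through presoaked glass fiber filters, rinsed with ice-cold buffer. Read-out is percent displacement.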

[7] = molecular target: Delta-type opioid receptor (Homo sapiens) (UniProt P41143); assay: Displacement of [3H]DADLE from human recombinant delta opioid receptor expressed in Chem-1 (RBL) cells at 10000 nM incubated for 60 mins by radiometric scintillation analysis; format: cell-based; procedure, shortened: as §3
[8] = molecular target: T1, Mu-type opioid receptor; assay: Displacement of [3H]DAMGO from human recombinant mu opioid receptor expressed in HEK293 cells at 100 nM incubated for 120 mins by radiometric scintillation analysis; format: cell-based; procedure, shortened: as §4
[9] = system: Rattus norvegicus; assay: Antinociceptive activity in iv dosed Sprague-Dawley rat assessed as hot plate latency compound administered as cumulative dose at 5 mins intervals by Hot-plate test; format: functional
Procedure, shortened: as §1, with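 “cutoff.” for “cutoff. Latency converted to %MPE; ED50 (95% CI) by linear regression.”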

Row | SMILES | Activity [1] | Ki [2] [nM] | Activity [3] [%] | Activity [4] [%] | Activity [5] [%] | Activity [6] [%] | Activity [7] [%] | Activity [8] [%] | ED50 [9] [mg/kg]
1 | O=C1CC[C@@]2(O)[C@H]3Cc4ccc(O)c5c4[C@@]2(CCN3CC2CC2)[C@H]1O5 | inactive | – | – | – | – | – | – | – | –
2 | CC[C@@H]1CN2CC[C@@]3(C(=O)Nc4ccccc43)[C@@H]2C[C@@H]1/C(=C\OC)C(=O)OC [CORYNOXINE] | – | 16.4 | 3.8 | 75.3 | -3.9 | 97.8 | 73.8 | 80.1 | 6.75
3 | CC[C@@H]1C[N+]2([O-])CCc3c([nH]c4cccc(OC)c34)[C@H]2C[C@@H]1/C(=C\OC)C(=O)OC (stereo partly drawn) | – | 553 | 6.6 | 80.9 | 5.1 | 84.6 | 53.5 | 10.5 | –
4 | CC[C@@H]1CN2CC[C@]3(C(=O)Nc4ccccc43)[C@@H]2C[C@@H]1/C(=C\OC)C(=O)OC [CORYNOXINE B] | – | 110 | 4.5 | 51.8 | -4.4 | 94.4 | 65.5 | 45.4 | –
5 | CC[C@@H]1CN2CC[C@]3(C(=O)Nc4cccc(OC)c43)[C@@H]2C[C@@H]1/C(=C\OC)C(=O)OC | – | 1720 | 5 | 23 | 10.4 | 66.5 | 87.1 | 7.3 | –
6 | CC[C@@H]1CN2CC[C@@]3(C(=O)Nc4cccc(O)c43)[C@H]2C[C@@H]1/C(=C\OC)C(=O)OC | – | 789 | 0.1 | 37.3 | 0 | 83.3 | 27.1 | 13.1 | –
7 | C=C[C@H]1CN2CCc3c([nH]c4cccc(OC)c34)[C@@H]2C[C@@H]1/C(=C\OC)C(=O)OC | – | 410 | – | – | – | – | – | – | –

— ChEMBL document CHEMBL4808166, “Exploring the Chemistry of Alkaloids from Malaysian Mitragyna speciosa (Kratom) and the Role of Oxindoles on Human Opioid Receptors” (J Nat Prod, 2021)
